ChEMBL document CHEMBL1122774, “Tri- and tetrapeptide analogues of kinins as potential renal vasodilators” (J Med Chem, 1984)
Square brackets hold non-standard residues; d marks the D form. Peptide text beside a SMILES is read from it. * marks the point of attachment. ξ: configuration not given here. pNA = O=[N+]([O-])c1ccc(N*)cc1; ξαMeF = CC(N)(Cc1ccccc1)C(=O)O; Bz = O=C(c1ccccc1)*

Columns and labels:
Canis familiaris [1] = assay: In vivo percent change in canine mean arterial blood pressure (MABP) at 3 ug/Kg/min.; assay type: functional, Canis lupus familiaris
Outline: (§1)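 Primary screen in anesthetized dogs (7-17 kg). Drug infused separately at 3, 30 and 300 µg/(kg min), each infusion lasting 5 min, at about 15-min intervals. Read-outs are renal blood flow, mean arterial blood pressure, heart rate, and RVR (MABP / mean RBF), as percent change. Significance thresholds are defined per number of dogs; n = 1-3 dogs.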

Canis familiaris [2] = assay: In vivo percent change in canine mean arterial blood pressure (MABP) at 300 ug/Kg/min.; assay type: functional, Canis lupus familiaris; outline: as §1
Canis familiaris [3] = assay: In vivo percent change in renal blood flow at 30 ug/Kg/min.; assay type: functional, Canis lupus familiaris, Kidney; outline: as §1
Canis familiaris [4] = assay: In vivo percent change in canine heart rate at 300 ug/Kg/min.; assay type: functional, Canis lupus familiaris; outline: as §1
Canis familiaris [5] = assay: In vivo percent change in canine renal vascular resistance (RVR) at 30 ug/Kg/min.; assay type: functional, Canis lupus familiaris; outline: as §1
Canis familiaris [6] = assay: In vivo percent change in canine renal blood flow (RBF) at 3 ug/Kg/min.; assay type: functional, Canis lupus familiaris, Kidney; outline: as §1
Canis familiaris [7] = assay: In vivo percent change in canine renal vascular resistance (RVR) at 300 ug/Kg/min.; assay type: functional, Canis lupus familiaris; outline: as §1
Canis familiaris [8] = assay: In vivo percent change in canine mean arterial blood pressure (MABP) at 30 ug/Kg/min.; assay type: functional, Canis lupus familiaris; outline: as §1
Canis familiaris [9] = assay: In vivo percent change in canine heart rate at 30 ug/Kg/min.; assay type: functional, Canis lupus familiaris; outline: as §1
Canis familiaris [10] = assay: In vivo percent change in canine renal vascular resistance (RVR) at 3 ug/Kg/min.; assay type: functional, Canis lupus familiaris; outline: as §1
Canis familiaris [11] = assay: In vivo percent change in canine heart rate at 3 ug/Kg/min.; assay type: functional, Canis lupus familiaris; outline: as §1
Canis familiaris [12] = assay: In vivo percent change in canine renal blood flow (RBF) at 300 ug/Kg/min.; assay type: functional, Canis lupus familiaris, Kidney; outline: as §1
Canis familiaris [13] = assay: In vivo percent change in canine renal blood flow (RBF) at 30 ug/Kg/min.; assay type: functional, Canis lupus familiaris, Kidney; outline: as §1
Canis familiaris [14] = assay: Renal vasodilator activity in anesthetized dogs and percent change in renal vascular resistance (RVR) was determined at 30 ug/Kg/min; assay type: functional, Canis lupus familiaris; outline: as §1
Canis familiaris [15] = assay: Renal vasodilator activity in anesthetized dogs and percent change in heart rate (HR) was determined at 300 ug/kg min; assay type: functional, Canis lupus familiaris; outline: as §1
[16] = Ratio of ED30 of iliac vascular resistant (IVR) to the ED15 of RVR (renal vascular resistance); assay type: functional
Outline: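 Anesthetized dogs in the secondary cumulative-infusion protocol, each dose level 5 min. Selectivity ratio is the dose giving a 30% change in iliac vascular resistance divided by the RVR ED15, the cumulative dose decreasing renal vascular resistance by 15%.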

[17] = Ratio of ED20 of MABP (mean arterial blood pressure) to the ED15 of RVR ( renal vascular resistance).; assay type: functional
Outline: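 Anesthetized dogs in the secondary cumulative-infusion protocol, each dose level 5 min. Selectivity ratio is the dose giving a 20% change in mean arterial blood pressure divided by the cumulative dose lowering renal vascular resistance 15% (RVR ED15).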

Canis familiaris [18] = assay: Renal vasodilator activity in anesthetized dogs and percent change in renal blood flow (RBF) was determined at 3 ug/kg min; assay type: functional, Canis lupus familiaris, Kidney; outline: as §1
Canis familiaris [19] = assay: Renal vasodilator activity in anesthetized dogs and percent change in mean arterial blood pressure (MABP) was determined at 300 ug/kg min; assay type: functional, Canis lupus familiaris; outline: as §1
Canis familiaris [20] = assay: Renal vasodilator activity in anesthetized dogs and percent change in renal vascular resistance (RVR) was determined at 30 ug/kg min; assay type: functional, Canis lupus familiaris; outline: as §1
Canis familiaris [21] = assay: Renal vasodilator activity in anesthetized dogs and percent change in heart rate (HR) was determined at 30 ug/kg min; assay type: functional, Canis lupus familiaris; outline: as §1
Canis familiaris [22] = assay: Renal vasodilator activity in anesthetized dogs and percent change in renal vascular resistance (RVR) was determined at 3 ug/kg min; assay type: functional, Canis lupus familiaris; outline: as §1
Canis familiaris [23] = assay: Renal vasodilator activity in anesthetized dogs and percent change in renal blood flow (RBF) was determined at 30 ug/kg min; assay type: functional, Canis lupus familiaris, Kidney; outline: as §1
[24] = Average max percent decrease in RVR (renal vascular resistance) was determined.
Outline: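 Secondary protocol in anesthetized dogs. Drug given as iv infusion at progressively increasing rates, each dose level for 5 min. The maximum effect is taken as the largest percent decrease in renal vascular resistance (RVR) reached with the compound. RVR is calculated as mean arterial blood pressure / mean renal blood flow.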

Canis familiaris [25] = assay: Renal vasodilator activity in anesthetized dogs and percent change in mean arterial blood pressure (MABP) was determined at 30 ug/kg min; assay type: functional, Canis lupus familiaris; outline: as §1
Canis familiaris [26] = assay: Renal vasodilator activity in anesthetized dogs and percent change in heart rate (HR) was determined at 3 ug/kg min; assay type: functional, Canis lupus familiaris; outline: as §1
Canis familiaris [27] = assay: Renal vasodilator activity in anesthetized dogs and percent change in renal vascular resistance (RVR) was determined at 300 ug/kg min; assay type: functional, Canis lupus familiaris; outline: as §1
Canis familiaris [28] = assay: Renal vasodilator activity in anesthetized dogs and percent change in mean arterial blood pressure (MABP) was determined at 3 ug/kg min; assay type: functional, Canis lupus familiaris; outline: as §1
Canis familiaris [29] = assay: Compound was evaluated for renal vasodilator activity and represented as ED15 (intravenous administration); assay type: functional; details: Canis lupus familiaris
Outline: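 Secondary protocol in anesthetized dogs with iv infusion at progressively increasing rates, each level infused 5 min. Potency is the cumulative dose (µg/kg) that lowered renal vascular resistance (MABP / mean RBF) by 15%. Minimum change needed for significance (p = 0.95) is 16% for RVR.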

Canis familiaris [30] = assay: Renal vasodilator activity in anesthetized dogs and percent change in renal blood flow (RBF) was determined at 300 ug/kg min; assay type: functional, Canis lupus familiaris, Kidney; outline: as §1
Canis familiaris [31] = assay: Renal vasodilator activity in anesthetized dogs and percent change in mean arterial blood pressure (MABP) was determined at 3 ug/Kg/min; assay type: functional, Canis lupus familiaris; outline: as §1

| Decrease [24] | Compound | Change (Canis familiaris [1]) | Change (Canis familiaris [2]) | Change (Canis familiaris [3]) | Change (Canis familiaris [4]) | Change (Canis familiaris [5]) | Change (Canis familiaris [6]) | Change (Canis familiaris [7]) | Change (Canis familiaris [8]) | Change (Canis familiaris [9]) | Change (Canis familiaris [10]) | Change (Canis familiaris [11]) | Change (Canis familiaris [12]) | other results |
| --- | --- | --- | --- | --- | --- | --- | --- | --- | --- | --- | --- | --- | --- | --- |
| – | CC(Cc1ccccc1)(NC(=O)[C@@H]1CCCN1C(=O)c1ccccc1)C(=O)N1CCC[C@H]1C(=O)O (some centres undefined) (Bz-Pro-[ξαMeF]-Pro-OH) | 0% | -4% | 0% | 0% | -5% | 4% | -4% | -5% | -6% | -4% | 3% | 0% | – |
| – | Cl.NCCCNC(=O)[C@H](Cc1ccccc1)NC(=O)[C@@H]1CCCN1C(=O)CCCc1ccccc1 | 0% | -2.7% | – | -5.3% | – | 0% | -8.9% | 0% | 0% | 0% | 0% | 6.5% | Change (Canis familiaris [13]): 5%; Change (Canis familiaris [14]): -3.8% |
| 16% | CC(Cc1ccc(O)cc1)(NC(=O)[C@@H]1CCCN1C(=O)CCCc1ccc(O)cc1)C(=O)N[C@@H](CCCN=C(N)N)C(=O)O (some centres undefined) | – | – | – | – | – | – | – | – | – | – | – | – | Change (Canis familiaris [15]): 2.4%; Ratio [16]: < 9; Ratio [17]: >1665; Change (Canis familiaris [18]): 20%; Change (Canis familiaris [19]): 1%; Change (Canis familiaris [20]): -20%; Change (Canis familiaris [21]): -7.5%; Change (Canis familiaris [22]): -19%; Change (Canis familiaris [23]): 28%; Change (Canis familiaris [25]): -3%; Change (Canis familiaris [26]): 3.5%; Change (Canis familiaris [27]): -17%; Change (Canis familiaris [28]): -2.5%; ED15 (Canis familiaris [29]): 0.0455 mg/kg; Change (Canis familiaris [30]): 28% |
| – | CC(Cc1ccccc1)(NC(=O)[C@@H]1CCCN1C(=O)CCCc1ccc(O)cc1)C(=O)NCCCCCC(=O)O (some centres undefined) | 0% | 1% | -4% | -6% | – | 1% | -4% | 2% | -2% | -1% | -4% | 5% | Change (Canis familiaris [14]): 5% |
| – | N=C(N)NCCC[C@H](NC[C@H](Cc1ccccc1)NC(=O)[C@@H]1CCCN1)C(=O)O | 0% | -2% | – | 0% | -3% | 0% | -2% | 0% | 0% | 0% | -3% | 0% | Change (Canis familiaris [13]): 3% |
| 20% | N=C(N)NCCC[C@H](NC(=O)[C@H](Cc1ccccc1)NC(=O)[C@@H]1CCCN1C(=O)c1ccccc1)C(=O)Nc1ccc([N+](=O)[O-])cc1 (Bz-Pro-Phe-Arg-pNA) | – | – | – | – | – | – | – | – | – | – | – | – | Change (Canis familiaris [15]): -10%; Ratio [16]: > 20; Change (Canis familiaris [18]): 1.9%; Change (Canis familiaris [19]): -26.6%; Change (Canis familiaris [20]): -3%; Change (Canis familiaris [21]): -3%; Change (Canis familiaris [22]): 0%; Change (Canis familiaris [23]): 4.8%; Change (Canis familiaris [25]): 1.5%; Change (Canis familiaris [26]): 0%; Change (Canis familiaris [27]): -38.7%; Change (Canis familiaris [28]): 1.2%; ED15 (Canis familiaris [29]): 0.297 mg/kg; Change (Canis familiaris [30]): 27% |
| – | CC(CN[C@@H](CCCN=C(N)N)C(=O)O)(Cc1ccccc1)NC(=O)[C@@H]1CCCN1 (some centres undefined) | 1% | -5% | 8% | -7% | -6% | 0% | -11% | 1% | 4% | 1% | 0% | 7% | – |
| – | COc1ccc(CC(C)(NC(=O)[C@@H]2CCCN2C(=O)CCCc2ccccc2)C(=O)N[C@@H](CCCN=C(N)N)C(=O)O)cc1OC (some centres undefined) | – | -2% | 8.5% | 2.5% | -8.5% | 7.5% | -7% | -1% | 1% | -8.5% | 4.5% | 5% | Change (Canis familiaris [31]): -2% |
| 67% | H-RPPGFSPFR-OH [BRADYKININ] | – | – | – | – | – | – | – | – | – | – | – | – | – |
